Results gathered from unrelated publications.
ALK C1156Y: ALK tyrosine kinase receptor (ALK, Homo sapiens, UniProt Q9UM73, C1156Y)
ALK: ALK tyrosine kinase receptor (ALK, Homo sapiens, UniProt Q9UM73)

SMILES	target	observed	action	method	tested at	measurement	result
CCCCC(=O)Nc1ccc(-c2ccc3ncn(CCC)c(=O)c3c2)cn1	ALK C1156Y	binding	–	competition with immobilised ligand	0.5 µM	remaining binding	100%
C#Cc1cnc(Nc2ccnc(CO)c2)nc1Nc1ccccc1S(C)(=O)=NC#N (centres unmarked)	ALK	enzyme activity	inhibitor	radiometric	1 µM	remaining activity	27.6%
CO[C@@H]1[C@H](N(C)C(=O)c2ccccc2)C[C@H]2O[C@]1(C)n1c3ccccc3c3c4c(c5c6ccccc6n2c5c31)C(=O)NC4	ALK	enzyme activity	inhibitor	–	1 µM	inhibition	54%
CS(=O)(=O)c1ccccc1Nc1nc(Nc2ccnc(CO)c2)ncc1Cl	ALK	enzyme activity	inhibitor	radiometric	1 µM	remaining activity	10.2%
C[C@H]1CC[C@H](n2c3cnccc3c3cnc(Nc4ccc5c(n4)CCN(C(=O)CO)C5)nc32)CC1	ALK	binding	–	–	1 µM	remaining binding	84%
C1=C/COCc2cc(ccc2OCCN2CCCC2)Nc2nccc(n2)-c2cccc(c2)COC/1	ALK C1156Y	binding	–	–	0.1 µM	remaining binding	97%
N#Cc1ccc(NC(=O)Nc2ccccc2)cc1	ALK	cell-free assay	–	competition with immobilised ligand	25 µM	remaining binding	76%
CS(=O)(=NC#N)c1ccccc1Nc1nc(Nc2ccnc(CO)c2)ncc1Cl (centres unmarked)	ALK	enzyme activity	inhibitor	radiometric	1 µM	remaining activity	36.7%
CN1CCN(C(=O)c2ccc(NC(=O)Nc3ccc(N(C)c4ccnc(Nc5ccc(CS(C)(=O)=O)cc5)n4)cc3)cc2)CC1	ALK C1156Y	binding	–	–	1 µM	remaining binding	64%
CNC(=O)c1ccccc1Nc1nc(Nc2ccc(CO)cc2)ncc1Cl	ALK	enzyme activity	inhibitor	radiometric	1 µM	remaining activity	1.07%
C=CC(=O)N1CCC([C@@H]2CCNc3c(C(N)=O)c(-c4ccc(Oc5ccccc5)cc4)nn32)CC1	ALK tyrosine kinase receptor (ALK, Homo sapiens, UniProt Q9UM73, L1196M)	cell-free assay	–	–	1 µM	inhibition	19%
COc1ccc2[nH]c3c4[nH]c5ccc(OC)cc5c4c4c(c3c2c1)C(=O)NC4=O	ALK	binding	–	–	1 µM	remaining binding	55%
CC#CC(=O)N1CCC[C@H]1c1nc(-c2ccc(C(=O)Nc3ccccn3)cc2)c2c(N)nccn12	ALK C1156Y	enzyme activity	inhibitor	–	1 µM	inhibition	0%
Cc1ccc(NC(=O)c2ccnc(C(F)(F)F)c2)cc1-c1cc(OCCO)nc(N2CCOCC2)c1	ALK	binding	–	–	1 µM	remaining binding	89%
